The text below walks through data of article PMC5071122 (The Pediatric infectious disease journal, 2016).

The nature of series [1]: Open-label PK trial of IV micafungin in infants on ECMO. As to conditions: human, in vivo.
Series [2] in a line: Observed micafungin exposure. The series is classed as in vivo, infants. As to conditions: 4 mg/kg IV every 24h. An outline of the steps: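 Infants on ECMO, prophylactic arm, given IV test compound 4 mg/kg every 24h for up to 8 days. EDTA arterial plasma sampled around dose 4, from pre-infusion to 22-24h post-infusion, and assayed by HPLC-fluorescence (LLOQ 0.05 mg/L). AUC0-24 was computed from observed data by the linear-up log-down trapezoidal method and compared with the therapeutic target of 75-139 mg*h/L.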

Series [3] in a line: Safety: adverse events in infants on ECMO receiving micafungin. Format: in vivo.
The conditions of series [4]: cited from earlier work.
For series [5] the following is noted: ref 33; cited from earlier work.
For series [6] the following is noted: cited from earlier work. The source holds these as a separate data set.
The conditions of series [7]: via hepatic transporter proteins; cited from earlier work.
For series [8] the following is noted: neonatal trial of 15 mg/kg/day; standard deviation 99; cited from earlier work.
The conditions of series [9]: phase III efficacy trial, used as target efficacy exposure; cited from earlier work.
The conditions of series [10]: infants and children receiving micafungin; cited from earlier work.
The conditions of series [11]: cited from earlier work. This is another data set of the same source.
Series [12] relates to Candida spp. To be noted: ref 6-8; cited from earlier work.

Structures are written as SMILES. Read-outs that look alike come from different tables or passages of the source. Starred links: 1 amine or outer side, 2 acyl side, 3 side chain; linkers in the order of their positions; H or OH if unused. Positions of bridges follow the written chain, without caps; N, C: chain ends. Non-standard residues stand in square brackets, D forms with d. Residues, ends and D or L forms follow the SMILES beside them. *: point of attachment. hTyr(3S-OH,4S-OH,3'-OSO3H) = N[C@H](C(=O)O)[C@H](O)[C@@H](O)c1ccc(O)c(OS(=O)(=O)O)c1; Orn(4R-OH,5R-OH) = O=C([C@H](C[C@@H](O)[C@@H](O)N[*:3])N[*:1])[*:2]; Pro(3S-OH,4S-Me) = C[C@H]1CN[C@H](C(=O)O)[C@H]1O; X1 = CCCCCOc1ccc(-c2cc(-c3ccc(C(=O)*)cc3)no2)cc1; Gln(3R-OH) = NC(=O)C[C@@H](O)[C@H](N)C(=O)O; Hyp = O=C(O)[C@@H]1C[C@@H](O)CN1

The term Vd denotes a proportionality between amount in the body and measured concentration, not a real space. The low end stands for little distribution into tissue, the high end for wide distribution into tissue. The term clearance denotes the volume of plasma or blood freed of the substance per unit of time. Low readings indicate a low capacity for elimination, high ones a high capacity for elimination. The logP is a log measure of how a compound divides between an organic and an aqueous phase.

Consider `CCCCCOc1ccc(-c2cc(-c3ccc(C(=O)N[C@H]4C[C@@H](O)[C@@H](O)NC(=O)[C@@H]5[C@@H](O)[C@@H](C)CN5C(=O)[C@H]([C@H](O)CC(N)=O)NC(=O)[C@H]([C@H](O)[C@@H](O)c5ccc(O)c(OS(=O)(=O)O)c5)NC(=O)[C@@H]5C[C@@H](O)CN5C(=O)[C@H]([C@@H](C)O)NC4=O)cc3)no2)cc1` [micafungin] (X1-[Orn(4R-OH,5R-OH)]T[Hyp][hTyr(3S-OH,4S-OH,3'-OSO3H)][Gln(3R-OH)][Pro(3S-OH,4S-Me)]; lactam 1-C), for which, in series [1], the Vd turned out to be 0.64 L/kg and the clearance was 0.683 mL/min/kg. Also, the “Infants with a hemofilter achieving AUC0-24 within or above the therapeutic target range” value in [2] (after dose 1 and 4, Two/4 infants) is listed as 50%. Further, the “Infants within the therapeutic range after dose 4” value in series [2] (prophylactic arm, 3/5 infants sampled around dose 4) is 60%. Further, in series [2] (prophylactic arm, 5/11 infants), the “Infants achieving the therapeutic exposure target (75-139 mg*h/L) after a single dose” value was 45%. For the same compound, the “Deaths considered related to micafungin” value in series [3] (12 infants on ECMO, study period) is “None”. In addition, the Tolerability result in series [3] (cohort of infants supported by ECMO) was “well tolerated”. In series [4] (ref 14), the Protein bound is reported as above 99%. Further, in [4] (ref 33), the Protein bound is recorded as above 99%. Moreover, in series [5], the logP is reported as −1.5. Further, the “V reported in infants not on ECMO” value in [6] (ref 15, 25) is 0.34 to 0.54 L/kg. In series [6] (ref 19, 24-26), the “CL, previously reported values for infants not supported by ECMO” value was 0.333 to 0.65 mL/min/kg. The “Excreted primarily unchanged into bile and feces” value in series [7] was 71%. Also, the “Mean (standard deviation) exposure deemed safe” value in [8] was 438 µg·h/mL. Moreover, in series [9], the “AUC0-24 range, exposure of adult participants who cleared their fungal infection” value is 75 to 139 µg·h/mL. In series [10], the “Hypokalemia, proportion of infants and children” value is on record as 2%; the “Liver toxicity, proportion of infants and children” value was 3%. In series [11] (reconstituted, room temperature, exposed to light), the “Time reconstituted micafungin is stable” value is reported as “up to 24 hours”. Besides, the Light sensitivity entry in series [11] (ref 16) was “light-sensitive”. For the same compound, in [12], the “Activity against a broad spectrum of Candida spp” value is on record as “fungicidal” and the Biofilm penetration result is listed as “can penetrate biofilms”.
